# Assay results published in article PMC12086512 (Protein Science : A Publication of the Protein Society, 2025).
# B1: Fab B11: phage-derived synthetic human Fab binding p67C, neutralizes T. parva sporozoites (antibody, V domains shown)
# VH: EVQLVESGGGLVQPGGSLRLSCAASGFNISSSSIHWVRQAPGKGLEWVASISPYYSSTSYADSVKGRFTISADTSKNTAYLQMNSLRAEDTAVYYCARGPGYAMDYWGQGTLVTVSS
# VL: DIQMTQSPSSLSASVGDRVTITCRASQSVSSAVAWYQQKPGKAPKLLIYSASSLYSGVPSRFSGSRSGTDFTLTISSLQPEDFATYYCQQYYYAPITFGQGTKVEIK
# Tests used:
# [1] = system: His‐p67C (p67 residues 572–651); assay: ELISA, binding to immobilized p67C; design: species or system Theileria parva; conditions: 50 nM antibody
# Method in brief: (§1)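 Proteins coated overnight at 4°C in PBS: full-length C-His p67 (Expi293, Ni-NTA), p67 fragments (E. coli BL21(DE3), GST/6xHis fusion, glutathione resin, TEV cleavage where needed), ubiquitin or BSA. Fab detected with HRP anti-FLAG, IgG with HRP anti-Fc. Eight washes with PBS/0.25% Tween 20 between steps. TMB 2 min, stopped with 1.0 M phosphoric acid, A450 read.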
# [2] = system: T. parva sporozoites; assay: In vitro sporozoite neutralization assay with bovine PBMCs; format: cell-based, Theileria parva; conditions: exact values not determined due to incomplete fitting
# [3] = system: ubiquitin; assay: ELISA, negative control protein ubiquitin; format: binding; conditions: serial dilutions of Fab
# Method in brief: as §1
# [4] = system: full‐length p67; assay: ELISA, binding to full-length p67; design: species or system Theileria parva; conditions: 50 nM antibody
# Method in brief: as §1
# [5] = system: bovine serum albumin; assay: ELISA, negative control protein BSA; format: binding; conditions: serial dilutions of Fab
# Method in brief: as §1
# [6] = system: p67^1 (residues 572–612); assay: ELISA, binding to p67^1; design: species or system Theileria parva; conditions: 50 nM antibody
# Method in brief: as §1
molecule,measurement,setting,value
B1,Binding to p67C,[1],bound
same,Fold less neutralizing potency than IgGs B11 and 21.4,[2],roughly 10 fold
same,Binding to control protein ubiquitin,[3],no detectable binding
same,Binding to full-length p67,[4],bound
same,Binding to control protein bovine serum albumin,[5],no detectable binding
same,Binding to p67^1,[6],bound
